From ChEMBL document CHEMBL4680106, “Rational Design of Dimeric Lysine N-Alkylamides as Potent and Broad-Spectrum Antibacterial Agents” (J Med Chem, 2018)
Values after ≈ are worked out from the molar mass of the structure shown. Active and inactive are the calls of the source. The rule behind the calls is not given here.

Legend:
Staphylococcus aureus [1] = experiment: Antimicrobial activity against methicillin-resistant Staphylococcus aureus ATCC 33591 assessed as inhibition of bacterial growth by broth microdilution method; type: functional
Summary of the method: (§1)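 Broth microdilution following a previously reported procedure. MIC was taken as the lowest concentration with no turbidity, meaning complete growth inhibition over the incubation period.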

[2] = system: Staphylococcus epidermidis; experiment: Antimicrobial activity against methicillin-resistant Staphylococcus epidermidis RP62A assessed as inhibition of bacterial growth by broth microdilution method; type: functional; summary of the method: as §1
Enterococcus faecalis = experiment: Antimicrobial activity against vancomycin-resistant Enterococcus faecalis assessed as inhibition of bacterial growth by broth microdilution method; type: functional; summary of the method: as §1
Pseudomonas aeruginosa = experiment: Antimicrobial activity against Pseudomonas aeruginosa ATCC 27853 assessed as inhibition of bacterial growth by broth microdilution method; type: functional
Escherichia coli [3] = experiment: Antimicrobial activity against Escherichia coli ATCC 25922 assessed as inhibition of bacterial growth by broth microdilution method; type: functional
Staphylococcus aureus [4] = experiment: Bactericidal activity against methicillin-resistant Staphylococcus aureus ATCC 33591 assessed as bacterial killing by measuring reduction in bacterial colony count at 64 times MIC incubated for 2 hrs by time-kill kinetics method; type: functional, organism-based
Summary of the method: (§2)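 MRSA were grown in tryptic soy broth to 10^6 CFU/mL and exposed to compound at multiples of MIC, sampled for up to 2 h. Aliquots were diluted 10^2–10^4-fold and plated on TSB agar, incubated 24 h at 37 °C, and colonies counted. Run three times.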

Staphylococcus aureus [5] = experiment: Antimicrobial activity against methicillin-resistant Staphylococcus aureus ATCC 33591 grown under presence of test compound at 1/2 MIC assessed as inhibition of bacterial growth measured after 14 passages by broth microdilution method relative to wild type; type: functional
Summary of the method: (§3)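 Initial MIC by the standard broth microdilution procedure. Bacteria from the 1/2 MIC wells were made into a suspension of about 10^6 CFU/mL, incubated with compound at 37 °C for 24 h, and the MIC was measured again. This was repeated daily for 14 passages.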

[6] = Induction of hemolysis in human RBC incubated for 1 hr; type: cell-based, Erythrocyte; conditions: human red blood cells (erythrocytes)
Summary of the method: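 Human RBCs pelleted at 3000 rpm for 10 min and made 5% v/v in 1x PBS, mixed 1:1 with compound at several concentrations, 37 °C for 1 h. Spun at 3500 rpm for 10 min; diluted supernatant read at 540 nm. Hemolysis % referenced to 2% Triton X-100 (100%) and PBS (0%). Three repeats, duplicates each.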

Staphylococcus aureus [7] = experiment: Bactericidal activity against methicillin-resistant Staphylococcus aureus ATCC 33591 assessed as bacterial killing by measuring reduction in bacterial colony count at 16 to 32 x MIC measured within 10 mins by time-kill kinetics method; conditions: dose 16-32 x MIC; time min <=10
Cell membrane [8] = experiment: Induction of cell membrane disruption in methicillin-resistant Staphylococcus aureus ATCC 33591 at 2 times MIC incubated for 2 hrs by DAPI and PI staining based optical microscopy
Summary of the method: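 Bacteria at about 2 × 10^6 cells were treated at 2 × MIC for 2 h, then centrifuged and washed in PBS. They were stained with PI (5 µg/mL) and then DAPI (10 µg/mL), each for 15 min in the dark at 0 °C. Imaged by oil-immersion light microscopy at 100×. Untreated controls were processed identically. Three runs in duplicate.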

Escherichia coli [9] = experiment: Inhibition of biofilm formation in Escherichia coli ATCC 25922 at 1.5 ug/ml incubated overnight by crystal violet staining based method; type: functional
Summary of the method: (§4)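 Overnight-grown (12 h) bacteria diluted 1:100 into 10% MHII broth and incubated with compound overnight at 37 °C. OD600 recorded, then biomass by crystal violet, expressed as CV OD/growth OD and normalized to untreated control. Triplicate, mean ± STDEV.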

Cell membrane [10] = experiment: Induction of membrane depolarization in methicillin-resistant Staphylococcus aureus ATCC 33591 assessed as induction of membrane potential loss at 5 ug/ml incubated for 30 mins by DiSC3(5) dye based bacterial membrane depolarization assay; conditions: dose 5.0 µg/ml
Summary of the method: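 Mid-log MRSA were washed and resuspended at 10^8 CFU/mL in a 1:1:1 mix of 5 mM glucose, 5 mM HEPES and 100 mM KCl, with 2 µM DiSC3(5). Fluorescence (ex 622/em 670 nm) was read at room temperature until it reached its minimum after about 20 min. Compound was then added and the fluorescence rise recorded. Untreated negative control. Three runs in duplicate.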

Cell membrane [11] = experiment: Induction of cell membrane disruption in Escherichia coli ATCC 25922 at 2 times MIC incubated for 2 hrs by DAPI and PI staining based optical microscopy
Summary of the method: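 Cells grown to ~2 × 10^6 cells, exposed 2 h, pelleted at 3000g for 15 min and PBS-washed. Stained with PI (5 µg/mL) then DAPI (10 µg/mL in water), each 15 min in the dark at 0 °C, then PBS-washed. Untreated controls handled identically. Imaged by 100x oil-immersion light microscopy; three repeats, duplicates each.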

Staphylococcus aureus [12] = experiment: Bactericidal activity against methicillin-resistant Staphylococcus aureus ATCC 33591 assessed as bacterial killing at 6.25 to 12.5 ug/ml incubated for 2 hrs by time-kill kinetics method; type: functional, organism-based; conditions: dose 6.25-12.5 µg/ml; summary of the method: as §2
Cell membrane [13] = experiment: Induction of cell membrane integrity loss in methicillin-resistant Staphylococcus aureus ATCC 33591 at 5 ug/ml incubated for 2 hrs by TEM analysis; conditions: dose 5.0 µg/ml
Escherichia coli [14] = experiment: Antimicrobial activity against Escherichia coli ATCC 25922 grown under presence of test compound at 1/2 MIC assessed as inhibition of bacterial growth measured after 14 passages by broth microdilution method relative to wild type; type: functional, organism-based; summary of the method: as §3
Escherichia coli [15] = experiment: Inhibition of biofilm formation in Escherichia coli ATCC 25922 at 3 ug/ml incubated overnight by crystal violet staining based method; type: functional; summary of the method: as §4

Row | SMILES | MIC (Staphylococcus aureus [1]) | MIC [2] | MIC (Enterococcus faecalis) | MIC (Pseudomonas aeruginosa) | MIC (Escherichia coli [3]) | HC50 at 1 h [6] [µg/mL] | also measured
1 | CCCCCCCCCCCCCNC(=O)[C@H](CCCCN)NC(=O)c1ccc(C(=O)N[C@@H](CCCCN)C(=O)NCCCCCCCCCCCCC)cc1 | 6 µg/mL (≈ 7.64 µM) | 6 µg/mL (≈ 7.64 µM) | inactive | inactive | inactive | – | –
2 | CCCCCCNC(=O)[C@H](CCCCN)NC(=O)c1ccc(C(=O)N[C@@H](CCCCN)C(=O)NCCCCCC)cc1 | inactive | inactive | inactive | inactive | inactive | – | –
3 | CCCCCCCCCCCCCCNC(=O)[C@H](CCCCN)NC(=O)c1ccc(C(=O)N[C@@H](CCCCN)C(=O)NCCCCCCCCCCCCCC)cc1 | inactive | inactive | inactive | inactive | inactive | – | –
4 | CCn1cc(C(=O)O)c(=O)c2cc(F)c(N3CCNCC3)cc21 [NORFLOXACIN] | – | – | – | – | – | – | Activity (Staphylococcus aureus [4]): inactive; Ratio (Staphylococcus aureus [5]): >80
5 | CCCCCCCCCCNC(=O)[C@H](CCCCN)NC(=O)c1ccc(C(=O)N[C@@H](CCCCN)C(=O)NCCCCCCCCCC)cc1 | 1.5 µg/mL (≈ 2.14 µM) | 6 µg/mL (≈ 8.56 µM) | 3 µg/mL (≈ 4.28 µM) | inactive | 3 µg/mL (≈ 4.28 µM) | 250 | –
6 | CCCCCCCCCCCCNC(=O)[C@H](CCCCN)NC(=O)c1ccc(C(=O)N[C@@H](CCCCN)C(=O)NCCCCCCCCCCCC)cc1 | 3 µg/mL (≈ 3.96 µM) | 6 µg/mL (≈ 7.92 µM) | inactive | 12 µg/mL (≈ 15.8 µM) | 3 µg/mL (≈ 3.96 µM) | > 250 | –
7 | NCCCC[C@H](NC(=O)c1ccc(C(=O)N[C@@H](CCCCN)C(=O)NCc2ccc(-c3ccccc3)cc2)cc1)C(=O)NCc1ccc(-c2ccccc2)cc1 | 3 µg/mL (≈ 3.98 µM) | 6 µg/mL (≈ 7.97 µM) | inactive | 12 µg/mL (≈ 15.9 µM) | 3 µg/mL (≈ 3.98 µM) | > 250 | –
8 | CCCCCCCCNC(=O)[C@H](CCCCN)NC(=O)c1ccc(C(=O)N[C@@H](CCCCN)C(=O)NCCCCCCCC)cc1 | 1.5 µg/mL (≈ 2.33 µM) | 3 µg/mL (≈ 4.65 µM) | inactive | 3 µg/mL (≈ 4.65 µM) | 0.75 µg/mL (≈ 1.16 µM) | > 250 | –
9 | CCCCCCCNC(=O)[C@H](CCCCN)NC(=O)c1ccc(C(=O)N[C@@H](CCCCN)C(=O)NCCCCCCC)cc1 | inactive | inactive | inactive | inactive | 6 µg/mL (≈ 9.73 µM) | – | –
10 | CCCCCCCCCNC(=O)[C@H](CCCCN)NC(=O)c1ccc(C(=O)N[C@@H](CCCCN)C(=O)NCCCCCCCCC)cc1 | 0.75 µg/mL (≈ 1.11 µM) | 1.5 µg/mL (≈ 2.23 µM) | 3 µg/mL (≈ 4.46 µM) | 3 µg/mL (≈ 4.46 µM) | 0.75 µg/mL (≈ 1.11 µM) | 180 | Activity (Staphylococcus aureus [7]): 3.74 log10CFU/ml; Activity (Cell membrane [8]): Active; inhibition at 1.5 µg/mL (Escherichia coli [9]): 50%; Activity (Cell membrane [10]): Active; Activity (Cell membrane [11]): Active; Activity (Staphylococcus aureus [12]): inactive; Activity (Cell membrane [13]): Active; Activity (Escherichia coli [14]): Active; Activity (Staphylococcus aureus [5]): Active; inhibition at 3 µg/mL (Escherichia coli [15]): 70%
